Measured values: publication PMC3219927 (Nature medicine, 2011)
Ends that are not written are not given here.

Experiments:
[1] = test system: meningeal blood flow (dura mater); experiment: Laser Doppler flowmetry of meningeal blood flow; assay type: in vivo, rat
[2] = test system: interaction between tubulin and CRMP-2; experiment: Co-immunoprecipitation with CRMP-2 antibody from spinal cord lysates, tubulin; assay type: binding
[3] = test system: interaction between CRMP-2 and Ct-dis of CaV2.2; experiment: In vitro binding; settings: Ct-dis-GST, peptide 10 μM
In short: (§1)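 GST fusions of the CaV2.2 loop 1 (L1) or distal C-terminus (Ct-dis) incubated in vitro with CRMP-2 alongside test peptide or scrambled control peptide, each at 10 μM. CRMP-2 retained on the fusion proteins was detected by immunoblot with a CRMP-2 antibody.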

CaV2.2 = CaV2.2 surface localisation; assay type: cell-based; settings: CAD neuronal cell line, co-expression of CaV2.2 with CBD3 (fused to GFP)
[4] = test system: distal C-terminus (Ct-dis) of CaV2.2; experiment: Surface plasmon resonance, immobilized Ct-dis; assay type: binding; settings: 1/3/5 μM; dissociation monitored for 4 min
In short: (§2)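 Test peptide or scrambled control peptide injected at 1, 3 and 5 μM over immobilized CaV2.2 L1 or Ct-dis. Binding was recorded as sensorgrams in resonance units, with dissociation followed for 4 min.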

[5] = test system: dorsal root ganglion (DRG) neurons; experiment: Depolarization-induced calcium influx, DRG neurons; assay type: cell-based; settings: plasmid expression
hippocampal neurons = experiment: Depolarization-induced calcium influx, hippocampal neurons; assay type: cell-based; settings: plasmid expression
neurons [6] = experiment: Cell permeation / entry into neurons; settings: in vitro, ex vivo and in vivo
N-type Ca^2+ channels = assay type: cell-based; settings: DRGs, Fura-2 imaging
[7] = test system: interaction between CRMP-2 and L1 of CaV2.2; experiment: In vitro binding; settings: L1-GST, peptide 10 μM
In short: as §1

[8] = test system: cytosolic loop 1 (L1) of CaV2.2; experiment: Surface plasmon resonance, immobilized L1; assay type: binding; settings: 1/3/5 μM; dissociation monitored for 4 min
In short: as §2

neurons [9] = settings: not told
[10] = test system: ddC-induced tactile hypersensitivity; experiment: ddC-induced neuropathic pain, paw withdrawal threshold; assay type: in vivo, rat; settings: single ddC injection
formalin-induced edema = experiment: Formalin-induced paw edema; assay type: in vivo, rat; settings: formalin 2.5%, compared to saline; 1 h after injection

COc1cc(CNC(=O)CCCC/C=C/C(C)C)ccc1O [Capsaicin, capsaicin]
Meningeal blood flow response to capsaicin alone ([1]; nasally administered capsaicin, 100 nM): rapid and robust increase in meningeal blood flow

CBD3 (ARSRLAELRGVPRGL)
Effect on interaction between tubulin and CRMP-2 [2]: did not affect the interaction between tubulin and CRMP-2
Ability of Ct-dis to pull down CRMP-2 [3]: dramatic reduction in ability of L1 or Ct-dis proteins to pull down CRMP-2
CaV2.2 localisation on co-expression (CaV2.2): almost complete retention of the channel in cytoplasmic aggregates
Binding to immobilized Ct-dis [4]: bound to immobilized L1 and Ct-dis proteins
Depolarization-induced calcium influx [5]: reduced depolarization-induced calcium influx
Depolarization-induced calcium influx (hippocampal neurons): reduced depolarization-induced calcium influx
Passage into cells, time (neurons [6]): conjugation of CBD3 to HIV-1 TAT facilitated its passage into cells in vitro, ex vivo and in vivo within minutes
K+-evoked Ca2+ influx, channel selectivity (N-type Ca^2+ channels): reduced K^+-evoked Ca^2+ influx selectively through N-type Ca^2+ channels
Ability of L1 to pull down CRMP-2 [7]: dramatic reduction in ability of L1 or Ct-dis proteins to pull down CRMP-2
Binding to immobilized L1 [8]: bound to immobilized L1 and Ct-dis proteins
Cell permeability / entry into neurons (neurons [9]): not cell permeant

CGRP8-37: CGRP antagonist (VTHRLAGLLSRSGGVVKNNFVPTNVGSKAF; ends and bridges not checked; UniProt P06881 90-119, looked up, fragment)
Dependence of capsaicin-induced blood flow changes on CGRP ([1]; prior dural administration of CGRP antagonist): could be blocked by prior dural administration of the CGRP antagonist, CGRP8-37

Nc1ccn([C@H]2CC[C@@H](CO)O2)c(=O)n1 [ddC, 2',3'-dideoxycytidine]
PWT after ddC [10]: exhibited a decrease in PWT

Formalin
Change in paw thickness (formalin-induced edema): 4 fold
